System: MS2 coat protein
Experiment: apparent Kd, MS2 coat protein; higher = weaker binding; RNA-MaP array; FMN 200 µM where present
Summary of the method: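 Stalled E. coli RNA polymerase transcribed the designs on Illumina sequencing-chip clusters. SNAP-549-labelled MS2 coat protein was titrated from 0.7 or 1.5 nM, doubling to 3 µM, without and then with constant ligand, in 100 mM Tris-HCl pH 7.5, 80 mM KCl, 4 mM MgCl2, BSA, DTT, yeast tRNA and Tween-20. Per-cluster binding curves were fitted to green signal normalised to red-channel RNA signal and control-cluster median Fmax. The apparent Kd is the median of the filtered fits.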

[1] = designed as: ON switch for flavin mononucleotide, no ligand
[2] = ligand present: flavin mononucleotide, designed as: ON switch for flavin mononucleotide
[3] = designed as: OFF switch for flavin mononucleotide, no ligand
[4] = ligand present: flavin mononucleotide, designed as: OFF switch for flavin mononucleotide

Sequence	apparent Kd [1]	apparent Kd [2]	apparent Kd [3]	apparent Kd [4]
UUAGGAUGUGAAGGAUAUGCCGAGUUAAGCCCAGCAGAAGGUUACAUACCUUUUGAUACAUGAGGAUCACCCAUGUUCUAAGAU	41.6 nM	28.3 nM		
UUCCAACGAGGAUAUCGAUGGUGGAACAUGAGGAUCACCCAUGUAUGAGAUAGUGUAGUUCGAGAAGGCGUUCAGU			58 nM	32.3 nM
CGGAUCAAUACAGGAUAUGGUGACGCACAUGAGGAUCACCCAUGUCCGCAGCGUGCUAAGCACGCCCAGAAGGGUAUUGAUUCG	738 nM	68.3 nM		
UGUCGGAGCAGAGGAUAUUACAUGAGGAUCACCCAUGUAUGACCCAAUAGCUGGAAACAGCAAUGUAAGAAGGCUGCUCCGACA			14.6 nM	295 nM
CCUCCACAUUAGGAUAUCGUCACACUAUUGUGACGAGAAGGAAUGACAUGAGGAUCACCCAUGUUAUCGUGAUG			19.4 nM	49.8 nM
UGAUCGAGAGAUCUUAGAUUCUGGUAGGAUAUACAUUAUGUUUGAUAUACAUGAGGAUCACCCAUGUAGAAGGACUAGAGUCUA			7.34 nM	15.9 nM
CUAGUACAUGAGGAUCACCCAUGUCAGGAUAUUGGAUAUGACAUGGAAAACAUGUUUACAAGAAGGGACUAUAG			285 nM	290 nM
CUAAAUCAUGUAGGAUAUGCGUGGCGAAGCUAUGCAGAAGGACAUGAGGAUCACCCAUGUUUUUCCGUCUGCGUACAGACGGAA			259 nM	260 nM
UAUGACAUGAGGAUCACCCAUGUCAGCGAGAAAUGAGAGUCACAGGAUAUGUUUUCGGCCGGCAGACAGAAGGGUGACCCUGAG	10.9 nM	7.02 nM		
UGUUAUUUGACAGGAUAUUGAUUGUUAAGUUUUUACAUGAGGAUCACCCAUGUUGUUCAUUCGUACAAGAAGGGUCAAGUUUUU	72.8 nM	27.2 nM		
UGAUAGGACAGAGGAUAUACGGAUAGGAUCUACUAUCUUCUUCAAAUAACAUGAGGAUCACCCAUGUAGAAGGCUGUCCUAUCU			15 nM	33 nM
CUGAAGAUAUCAGGAUAUCUAUUUCCUACAUGAGGAUCACCCAUGUAGGUGAUCAGCCGAGUAAAGGAGAAGGGAUAUCUUUAG	27.1 nM	10.1 nM		
AUCGUAACAGGAGGAUAUUACACUCGGUUGGUCCGCUGCGGGUUGAAACAUGAGGAUCACCCAUGUAAGAAGGCCUGUGUGACU			317 nM	103 nM
GCUAUUGAUGUAGGAUAUGAUAUAGAAACUAUGUCAGAAGGACAUGAGGAUCACCCAUGUCAAUGGAUGGAGAGAAGAGAUGGC			28 nM	30.7 nM
GGAUAUAUACAGGAGGAUAUGAGAACAAAGACAUGAGGAUCACCCAUGUACAAAAGGUGGAACAAUCAGAAGGUCUAAACAACAAA	78.3 nM	69 nM		
AGCUGGUAGAGAGGAUAUCAUGUGCUGACAUGAGGAUCACCCAUGUAGGGACGUCGGUCCAAUUAUGAGAAGGCUCUACCAGCA	80.5 nM	48.2 nM		
AAAAGACAUGAGGAUCACCCAUGUCAAGACGUGGGAGGAUAUGUAUGGAAACCAGACUGUACAGAAGGCCUUUGUC	46.8 nM	20.1 nM		
AAAUAGUUAGGAUAUACAUGAGGAUCACCCAUGUGGACUUAUGGCGAUUAAUUUAGUGGUAGAAGGGACUAAAA			37.2 nM	47.6 nM
ACAUGAGGAUCACCCAUGUUAUCAGGGACUUCAAUUAUUUGUAGAAGGCUGUUUUCUUGUAAGUCAGAGGAUAUACAAUUAAAU			11.9 nM	14.3 nM
GCACUUCGGCAGAAGGGACUAUGGGUAUGGUAGUCAGGAUAUGCAGGGUGGGCGUUUCACAUGAGGAUCACCCAUGUAGGACCA	15.1 nM	8.52 nM		
GGGAGACAUGAGGAUCACCCAUGUGAAAACGUGGCAGGAUAUCGAUGGAAACCAUACUGUCGAGAAGGGCCUUGUC	56.7 nM	35.6 nM		
GUAGCAAUCGGAGGAUAUUCAUUAAACAUGAGGAUCACCCAUGUUAAUUUGGGAGAAGGCCGAUUGCUACAAGAGCGAAAGCUC	7.23 nM	4.66 nM		
AAAACGCGGGAGAAGGCCACUUACCGUUACAUGGACGUGAGAAAUAAAUGGAGGAUAUCCCUACAUGAGGAUCACCCAUGUAAU	412 nM	103 nM		
GCGGUACAUGAGGAUCACCCAUGUCAGGAUAUCCGCUGUUUGUUGAUUAGCAGGCGGUGGAGAAGGGACUUCGC			36.6 nM	36 nM
CCACGACCGGAGAAGGCAGUUUGUGGGCCUGUUCCUGUCGGAUACAUGAGGAUCACCCAUGUACCUGAGGAUAUCUGGUCGCAG			5.52 nM	6.07 nM
ACAUGAGGAUCACCCAUGUUAUCCGGGACUUCAAUUGUUUCUAGAAGGCUGUUUACUUGUUAGUCAGAGGAUAUAGAAUCAAAU			10.7 nM	11.4 nM
UGAUCUUGUGUUAGGAUAUGCUGGUUUUUUUUUCAGCAGAAGGGACAUGAGGAUCACCCAUGUUCUCUCUUUUU			12.8 nM	17.3 nM
AGCUCGGGUUAGGAUAUUCGCAGCAAGAUGACCGAAGAAGGGACCACAUGAGGAUCACCCAUGUUUGUUUAGAA			25.9 nM	24.5 nM

Sequence	apparent Kd [1]	apparent Kd [2]	apparent Kd [3]	apparent Kd [4]
CAUUUGUGAGGAUAUCAGGUGUGCUAGCGUACUGGUACAUCUGAGAAGGCACAUGAGGAUCACCCAUGUUCCUU			12.8 nM	30 nM
UGUGCGUAUGUGAGGAUAUGCUGGUCCUUGGAUCGGCAGAAGGCACAUGAGGAUCACCCAUGUGGUGUCGUACA			493 nM	19.2 nM
UUAAAUCAUGUAGGAUAUGCAUGGCCAAGCUAGGCAGAAGGACAUGAGGAUCACCCAUGUUAUAGCUACCAAGUAAGGUGGCAA			32.9 nM	279 nM
UUCUUUCCUCAUGUACAUGAGGAACAUGAGGAUCACCCAUGUAGAAGGAUUUCAAUUAAAUUAAAAUAGGAUAUACAUAUAUUU			15.8 nM	16.4 nM
ACUCAGUCAGGAUAUCGUUAAUUUAAUUGUUUGUAUUAGUUCGAGAAGGGACAUGAGGAUCACCCAUGUACUCA			31.7 nM	87.4 nM
GACUUGCGCACAGGAUAUCCACGGAGCGGACGUGGAGAAGGGUGACAUGAGGAUCACCCAUGUACGUAAGUCUGGAUCACAUCC	41.8 nM	19.5 nM		
GUGUACAGAGGAUAUACAAUAGGAGUUACGAAAGUAACUUCACAUGAGGAUCACCCAUGUAGAAGGCUGUACAC			18.1 nM	37.8 nM
GGAGCCGGCCUAGGAUAUUUCAUAACAAAACAUGAGGAUCACCCAUGUAGGCCAGAAGGCCUUGGGAAGAAGGAGGUCGGCUCC	29.6 nM	11.7 nM		
GGCGGCGCGGGCCACCGCAGGGCCAGAAGGACAUGAGGAUCACCCAUGUGGCAGAACAGGGCGGUGUAGGAUAUGGCAGGCUCG			35.5 nM	76.2 nM
UUGUGCUUAGAGAAGGUUCAAACUACAUAUUGCGCACAUGAGGAUCACCCAUGUUGGUGAAUAAGAAAGGAUAUUUGACUGUGC			487 nM	360 nM
UUCAGACAUGAGGAUCACCCAUGUGAGGAUAUGAUGCGAUCGUCGAAAGACGAUAGCAUCAGAAGGCACAUAUG			167 nM	315 nM
GAUCUACAUGAGGAUCACCCAUGUAAGGAUAUCGUCACUGGAGCUUCGGCUCCAGUGACGAGAAGGUACAAUUA			28.8 nM	32.1 nM
GCUGAAUGAACAUGAGGAUCACCCAUGUACAGGAAACUGAAUGAGGAUAUCCAUAGCAAAGCUAUGGAGAAGGCAUGGGUCAGC	338 nM	94 nM		
AUCAGAUCUCGACUGUCCAACAUGAGGAUCACCCAUGUCAGAAGAAGGGACUAUUAACUAAUCUGUCAGGAUAUUUUGACGCGG			10.6 nM	49.7 nM
GGGCACAAAGGAUAUACAUGAGGAUCACCCAUGUUCACCACAACAUGUUACUGCCCAAGUAGAAGGUUGGCCCA			38.7 nM	288 nM
UAUUAUUUGGAGAAGGACAUGAGGAUCACCCAUGUCGCCGGGCCCGGGAAACCGGGCCCGGCCAUGUAGGAUAUCCGGGUGGUA			12.7 nM	13.6 nM
AGGGAGUUAGGAUAUGCUGCUCGUCACUUGCGUGAUGAGUAGCAGAAGGGACAUGAGGAUCACCCAUGUAAAGA			42.1 nM	24.7 nM
UGAUCUUUUGUUAGGAUAUGCUGGGUUUUUUCUCAGCAGAAGGGACAUGAGGAUCACCCAUGUUUUGUCAUAAA			18.9 nM	47.6 nM
GCCAACUCAUGAGGAUAUGGCACCUUAUUGGUGCCAGAAGGCGUGUCUAUUGACAUGAGGAUCACCCAUGUAUUAUAGUUGGCA	678 nM	105 nM		
UUACGUCCCGUUUACAUGAGGAUCACCCAUGUCGAAAGAGCGGAGGAUAUGCUACCUAGUUGGUAGCAGAAGGCUGCAACGUCG	35.2 nM	46.5 nM		
UCGACUAGCGCCAGUCGAACAUGAGGAUCACCCAUGUACUCCAGAAGGCCGCCCAAGAACGGAGUGGAGGAUAUGGAGGUUCUC	42.9 nM	30.4 nM		
GCAGGACAUGAGGAUCACCCAUGUCUCAAAUAUUGAGGAUAUGGACACGGUAUAUCCGAACCAGAAGGCAACCUGC	48.6 nM	39.8 nM		
ACAUGAGGAUCACCCAUGUAGAAUGAAGAAGGUACUAUAUAGAUAUACACCCUAUGUCUAUAUAGUAAGGAUAUUCUAAUAAUU	6.45 nM	6.35 nM		
UGUUGUAUUACAGGAUAUCUAUUAGCUUUAUUUAGAGAAGGGUAUUCACAUGAGGAUCACCCAUGUAUAUACGAGGAAGUUGUG	46.1 nM	50.1 nM		
AGAUCACAUGAGGAUCACCCAUGUCAGGAUAUGAUACUAUGUACUUCGGUACAUAGUAUCAGAAGGGACUUAAA			101 nM	283 nM
CCGGAAACGGGUAGCCUGACAUGAGGAUCACCCAUGUGAACCGAGGAUAUGGAUCCUAAUUGGAUCCAGAAGGUGGAAGGCUAC	381 nM	167 nM		
GGAAGACAAAGUCUUCCAUAACGAACAUGAGGAUCACCCAUGUAGGAUAUGCUUCUCAAAGAGAAGCAGAAGGACAUGUGUCUU			29.7 nM	137 nM

From the EternaBench riboswitch data
